{
  "source": "ChEMBL document CHEMBL1268917",
  "about": "“Synthesis and biological evaluation of radio-iodinated benzimidazoles as SPECT imaging agents for NR2B subtype of NMDA receptor” (Bioorg Med Chem, 2010)",
  "type_in_all_cases": "ADME, organism-based",
  "key": {"Heart [1]": {"test_system": "Heart", "experiment": "Biodistribution in ddY mouse heart assessed per gram of tissue at 14.8 kBq, iv after 5 mins", "conditions": "in vivo", "summary_of_the_method": "(§1)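 Killed at set times after injection; organs and blood removed, weighed, gamma counted. Data as % injected dose per gram tissue, mean SD, n = 5–6.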"}, "Lung [2]": {"test_system": "Lung", "experiment": "Biodistribution in ddY mouse lung assessed per gram of tissue at 14.8 kBq, iv after 360 mins", "conditions": "in vivo, 6 h", "summary_of_the_method": "(§2)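 Radioiodinated tracer (14.8 kBq) injected via tail vein into male ddY mice (6 weeks, 30–35 g). Organs removed at set times after injection, weighed and gamma-counted; uptake expressed as % injected dose per gram tissue, mean ± SD, n = 5–6.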"}, "Lung [3]": {"test_system": "Lung", "experiment": "Biodistribution in ddY mouse lung assessed per gram of tissue at 14.8 kBq, iv after 30 mins", "conditions": "in vivo, 0.5 h", "summary_of_the_method": "as §2"}, "Blood [4]": {"test_system": "Blood", "experiment": "Biodistribution in ddY mouse blood assessed per gram of tissue at 14.8 kBq, iv after 180 mins", "conditions": "in vivo, 3 h", "summary_of_the_method": "as §1"}, "Liver [5]": {"test_system": "Liver", "experiment": "Biodistribution in ddY mouse liver assessed per gram of tissue at 14.8 kBq, iv after 0.5 mins", "conditions": "in vivo", "summary_of_the_method": "as §1"}, "Kidney [6]": {"test_system": "Kidney", "experiment": "Biodistribution in ddY mouse kidney assessed per gram of tissue at 14.8 kBq, iv after 5 mins", "conditions": "in vivo", "summary_of_the_method": "as §1"}, "Brain [7]": {"test_system": "Brain", "experiment": "Biodistribution in ddY mouse brain assessed per gram of tissue at 14.8 kBq, iv after 5 mins", "conditions": "in vivo", "summary_of_the_method": "as §1"}, "Liver [8]": {"test_system": "Liver", "experiment": "Biodistribution in ddY mouse liver assessed per gram of tissue at 14.8 kBq, iv after 360 mins", "conditions": "in vivo, 6 h", "summary_of_the_method": "as §1"}, "Stomach [9]": {"test_system": "Stomach", "experiment": "Biodistribution in ddY mouse stomach assessed per gram of tissue at 14.8 kBq, iv after 360 mins", "conditions": "in vivo, 6 h", "summary_of_the_method": "as §2"}, "Kidney [10]": {"test_system": "Kidney", "experiment": "Biodistribution in ddY mouse kidney assessed per gram of tissue at 14.8 kBq, iv after 180 mins", "conditions": "in vivo, 3 h", "summary_of_the_method": "as §1"}, "Intestine [11]": {"test_system": "Intestine", "experiment": "Biodistribution in ddY mouse intestine assessed per gram of tissue at 14.8 kBq, iv after 0.5 mins", "conditions": "in vivo", "summary_of_the_method": "as §1"}, "Spleen [12]": {"test_system": "Spleen", "experiment": "Biodistribution in ddY mouse spleen assessed per gram of tissue at 14.8 kBq, iv after 360 mins", "conditions": "in vivo, 6 h", "summary_of_the_method": "as §2"}, "Intestine [13]": {"test_system": "Intestine", "experiment": "Biodistribution in ddY mouse intestine assessed per gram of tissue at 14.8 kBq, iv after 60 mins", "conditions": "in vivo, 1 h", "summary_of_the_method": "as §1"}, "Heart [14]": {"test_system": "Heart", "experiment": "Biodistribution in ddY mouse heart assessed per gram of tissue at 14.8 kBq, iv after 360 mins", "conditions": "in vivo, 6 h", "summary_of_the_method": "as §1"}, "Blood [15]": {"test_system": "Blood", "experiment": "Biodistribution in ddY mouse blood assessed per gram of tissue at 14.8 kBq, iv after 0.5 mins", "conditions": "in vivo", "summary_of_the_method": "as §1"}, "Stomach [16]": {"test_system": "Stomach", "experiment": "Biodistribution in ddY mouse stomach assessed per gram of tissue at 14.8 kBq, iv after 180 mins", "conditions": "in vivo, 3 h", "summary_of_the_method": "as §2"}, "Lung [17]": {"test_system": "Lung", "experiment": "Biodistribution in ddY mouse lung assessed per gram of tissue at 14.8 kBq, iv after 180 mins", "conditions": "in vivo, 3 h", "summary_of_the_method": "as §2"}, "Spleen [18]": {"test_system": "Spleen", "experiment": "Biodistribution in ddY mouse spleen assessed per gram of tissue at 14.8 kBq, iv after 180 mins", "conditions": "in vivo, 3 h", "summary_of_the_method": "as §2"}, "Spleen [19]": {"test_system": "Spleen", "experiment": "Biodistribution in ddY mouse spleen assessed per gram of tissue at 14.8 kBq, iv after 30 mins", "conditions": "in vivo, 0.5 h", "summary_of_the_method": "as §2"}, "Heart [20]": {"test_system": "Heart", "experiment": "Biodistribution in ddY mouse heart assessed per gram of tissue at 14.8 kBq, iv after 60 mins", "conditions": "in vivo, 1 h", "summary_of_the_method": "as §1"}, "Liver [21]": {"test_system": "Liver", "experiment": "Biodistribution in ddY mouse liver assessed per gram of tissue at 14.8 kBq, iv after 180 mins", "conditions": "in vivo, 3 h", "summary_of_the_method": "as §1"}, "Stomach [22]": {"test_system": "Stomach", "experiment": "Biodistribution in ddY mouse stomach assessed per gram of tissue at 14.8 kBq, iv after 60 mins", "conditions": "in vivo, 1 h", "summary_of_the_method": "as §2"}, "Pancreas": {"test_system": "Pancreas", "experiment": "Biodistribution in ddY mouse pancreas assessed per gram of tissue at 14.8 kBq, iv after 60 mins", "conditions": "in vivo, 1 h", "summary_of_the_method": "as §2"}, "Kidney [23]": {"test_system": "Kidney", "experiment": "Biodistribution in ddY mouse kidney assessed per gram of tissue at 14.8 kBq, iv after 360 mins", "conditions": "in vivo, 6 h", "summary_of_the_method": "as §1"}, "Brain [24]": {"test_system": "Brain", "experiment": "Biodistribution in ddY mouse brain assessed per gram of tissue at 14.8 kBq, iv after 360 mins", "conditions": "in vivo, 6 h", "summary_of_the_method": "as §1"}, "Blood [25]": {"test_system": "Blood", "experiment": "Biodistribution in ddY mouse blood assessed per gram of tissue at 14.8 kBq, iv after 30 mins", "conditions": "in vivo, 0.5 h", "summary_of_the_method": "as §1"}, "Stomach [26]": {"test_system": "Stomach", "experiment": "Biodistribution in ddY mouse stomach assessed per gram of tissue at 14.8 kBq, iv after 5 mins", "conditions": "in vivo", "summary_of_the_method": "as §2"}, "Kidney [27]": {"test_system": "Kidney", "experiment": "Biodistribution in ddY mouse kidney assessed per gram of tissue at 14.8 kBq, iv after 0.5 mins", "conditions": "in vivo", "summary_of_the_method": "as §1"}, "Kidney [28]": {"test_system": "Kidney", "experiment": "Biodistribution in ddY mouse kidney assessed per gram of tissue at 14.8 kBq, iv after 60 mins", "conditions": "in vivo, 1 h", "summary_of_the_method": "as §1"}, "Blood [29]": {"test_system": "Blood", "experiment": "Biodistribution in ddY mouse blood assessed per gram of tissue at 14.8 kBq, iv after 5 mins", "conditions": "in vivo", "summary_of_the_method": "as §1"}},
  "data": [
    {"compound": "CS(=O)(=O)Nc1ccc2nc(CN3CCC(Cc4ccc([125I])cc4)CC3)[nH]c2c1", "values": [
      {"measurement": "Drug uptake", "setting": "Heart [1]", "result": 5.83, "unit": "% ID/g"},
      {"measurement": "Drug uptake", "setting": "Lung [2]", "result": 0.93, "unit": "% ID/g"},
      {"measurement": "Drug uptake", "setting": "Lung [3]", "result": 1.86, "unit": "% ID/g"},
      {"measurement": "Drug uptake", "setting": "Blood [4]", "result": 0.55, "unit": "% ID/g"},
      {"measurement": "Drug uptake", "setting": "Liver [5]", "result": 4.6, "unit": "% ID/g"},
      {"measurement": "Drug uptake", "setting": "Kidney [6]", "result": 10.99, "unit": "% ID/g"},
      {"measurement": "Drug uptake", "setting": "Brain [7]", "result": 0.44, "unit": "% ID/g"},
      {"measurement": "Drug uptake", "setting": "Liver [8]", "result": 10.93, "unit": "% ID/g"},
      {"measurement": "Drug uptake", "setting": "Stomach [9]", "result": 3.56, "unit": "% ID/g"},
      {"measurement": "Drug uptake", "setting": "Kidney [10]", "result": 15.23, "unit": "% ID/g"},
      {"measurement": "Drug uptake", "setting": "Intestine [11]", "result": 0.55, "unit": "% ID/g"},
      {"measurement": "Drug uptake", "setting": "Spleen [12]", "result": 1.6, "unit": "% ID/g"},
      {"measurement": "Drug uptake", "setting": "Intestine [13]", "result": 3.79, "unit": "% ID/g"},
      {"measurement": "Drug uptake", "setting": "Heart [14]", "result": 3.62, "unit": "% ID/g"},
      {"measurement": "Drug uptake", "setting": "Blood [15]", "result": 4.74, "unit": "% ID/g"},
      {"measurement": "Drug uptake", "setting": "Stomach [16]", "result": 4.04, "unit": "% ID/g"},
      {"measurement": "Drug uptake", "setting": "Lung [17]", "result": 1.61, "unit": "% ID/g"},
      {"measurement": "Drug uptake", "setting": "Spleen [18]", "result": 2.85, "unit": "% ID/g"},
      {"measurement": "Drug uptake", "setting": "Spleen [19]", "result": 2.91, "unit": "% ID/g"},
      {"measurement": "Drug uptake", "setting": "Heart [20]", "result": 4.35, "unit": "% ID/g"},
      {"measurement": "Drug uptake", "setting": "Liver [21]", "result": 17.81, "unit": "% ID/g"},
      {"measurement": "Drug uptake", "setting": "Stomach [22]", "result": 2.4, "unit": "% ID/g"},
      {"measurement": "Drug uptake", "setting": "Pancreas", "result": 4.55, "unit": "% ID/g"},
      {"measurement": "Drug uptake", "setting": "Kidney [23]", "result": 10.51, "unit": "% ID/g"},
      {"measurement": "Drug uptake", "setting": "Brain [24]", "result": 0.47, "unit": "% ID/g"},
      {"measurement": "Drug uptake", "setting": "Blood [25]", "result": 0.53, "unit": "% ID/g"},
      {"measurement": "Drug uptake", "setting": "Stomach [26]", "result": 1.28, "unit": "% ID/g"},
      {"measurement": "Drug uptake", "setting": "Kidney [27]", "result": 3.26, "unit": "% ID/g"},
      {"measurement": "Drug uptake", "setting": "Kidney [28]", "result": 8.52, "unit": "% ID/g"},
      {"measurement": "Drug uptake", "setting": "Blood [29]", "result": 0.95, "unit": "% ID/g"}
    ]}
  ]
}
